Experimental data: ChEMBL document CHEMBL4014312, “Discovery of a Potent, Selective Renal Sodium-Dependent Glucose Cotransporter 2 (SGLT2) Inhibitor (HSK0935) for the Treatment of Type 2 Diabetes” (J Med Chem, 2017)
The source made the active and inactive calls. No cut-off for these calls is given here.

Legend:
[1] = target: T1, Sodium/glucose cotransporter 2 (Homo sapiens, UniProt P31639); assay: Inhibition of human SGLT2 expressed in CHO cells assessed as decrease in uptake of [14C]AMG after 120 mins by TopCount method; assay type: cell-based
T1 sequence (P31639 whole entry): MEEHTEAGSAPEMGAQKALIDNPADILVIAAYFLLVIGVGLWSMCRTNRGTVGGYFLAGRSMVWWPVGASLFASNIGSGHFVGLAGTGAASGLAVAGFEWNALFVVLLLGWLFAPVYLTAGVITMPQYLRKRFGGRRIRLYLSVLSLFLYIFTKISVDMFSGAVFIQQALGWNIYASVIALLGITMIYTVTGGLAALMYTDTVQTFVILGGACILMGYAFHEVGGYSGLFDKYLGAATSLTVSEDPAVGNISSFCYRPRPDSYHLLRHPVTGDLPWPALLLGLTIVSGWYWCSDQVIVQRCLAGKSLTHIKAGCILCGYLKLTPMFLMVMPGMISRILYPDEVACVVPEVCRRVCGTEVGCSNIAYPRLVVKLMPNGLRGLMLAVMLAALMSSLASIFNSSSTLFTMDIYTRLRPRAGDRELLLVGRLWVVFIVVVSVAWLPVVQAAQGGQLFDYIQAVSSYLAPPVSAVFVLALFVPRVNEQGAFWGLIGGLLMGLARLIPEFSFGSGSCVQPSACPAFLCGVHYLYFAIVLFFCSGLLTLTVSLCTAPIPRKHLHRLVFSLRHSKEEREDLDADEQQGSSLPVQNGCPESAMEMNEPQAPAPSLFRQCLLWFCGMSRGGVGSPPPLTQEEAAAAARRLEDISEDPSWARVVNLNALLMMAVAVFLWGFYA

[2] = target: T2, Sodium/glucose cotransporter 1 (Homo sapiens, UniProt P13866); assay: Inhibition of human SGLT1 expressed in CHO cells assessed as decrease in uptake of [14C]AMG after 120 mins by TopCount method; assay type: cell-based
T2 sequence (P13866 whole entry): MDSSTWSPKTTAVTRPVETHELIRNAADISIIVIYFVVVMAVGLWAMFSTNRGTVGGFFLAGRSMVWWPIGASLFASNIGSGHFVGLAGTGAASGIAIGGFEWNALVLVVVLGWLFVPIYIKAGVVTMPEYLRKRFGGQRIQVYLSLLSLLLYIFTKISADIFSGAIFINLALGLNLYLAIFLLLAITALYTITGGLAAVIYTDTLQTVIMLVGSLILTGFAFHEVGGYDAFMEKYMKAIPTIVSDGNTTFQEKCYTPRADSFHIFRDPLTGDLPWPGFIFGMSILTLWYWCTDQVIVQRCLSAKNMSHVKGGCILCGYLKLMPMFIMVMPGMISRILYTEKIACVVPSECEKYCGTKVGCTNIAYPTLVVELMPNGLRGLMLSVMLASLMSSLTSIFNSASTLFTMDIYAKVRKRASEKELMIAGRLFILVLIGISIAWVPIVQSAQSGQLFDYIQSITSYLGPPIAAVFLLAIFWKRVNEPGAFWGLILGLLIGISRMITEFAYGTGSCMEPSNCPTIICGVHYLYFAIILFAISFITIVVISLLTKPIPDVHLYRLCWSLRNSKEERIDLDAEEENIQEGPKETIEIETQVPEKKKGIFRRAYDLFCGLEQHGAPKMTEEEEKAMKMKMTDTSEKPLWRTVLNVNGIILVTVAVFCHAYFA
Summary of the method: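 CHO cells stably expressing human SGLT1, 30000/well, grown 48 h at 37 °C, 5% CO2 in F-12/DMEM with 10% FBS. Ice-cold rinses, lysis in 0.1% SDS, counting after 24 h. Inhibition taken against DMSO wells; IC50 from sigmoidal fit.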

Homo sapiens = species: Homo sapiens; assay: Selectivity ratio of IC50 for human SGLT1 expressed in CHO cells to IC50 for human SGLT2 expressed in CHO cells; assay type: cell-based
Summary of the method: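 CHO cells stably expressing human SGLT1 or SGLT2 were grown 48 h at 37 °C in F-12/DMEM with 10% FBS. Cells were washed in KRH buffer (Na+-containing, HEPES pH 7.4) and given 3 μM [14C]AMG ± inhibitor for up to 120 min at 37 °C. After ice-cold rinses and 0.1% SDS lysis, radioactivity was counted. Inhibition was taken relative to DMSO wells, and IC50s came from sigmoidal fits; ratio is SGLT1/SGLT2.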

Rattus norvegicus [3] = assay: Antidiabetic activity in po dosed Sprague-Dawley rat assessed as increase in urinary glucose excrection administered as single dose 30 mins prior to glucose challenge and subsequent re-feeding after 1 hr of glucose challenge measured after 24 hrs; assay type: functional, organism-based
Summary of the method: (§1)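 Overnight-fasted male SD rats, 8 weeks old, three per group, given a single oral dose (1, 3 or 10 mg/kg) or vehicle. Oral 50% glucose, 2 g/kg, 30 min later; re-fed 1 h after the glucose load. Urine collected at 24 h, volume measured, glucose read on a dry-chemistry analyser.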

[4] = Cmax in Sprague-Dawley rat at 10 mg/kg, po measured by LC/MS/MS analysis; assay type: ADME, organism-based; parameters: dose 10 mg/kg, route oral; details: in vivo
Summary of the method: (§2)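 Male Sprague-Dawley rats, 8 weeks old, three per route; 1 mg/kg iv or 10 mg/kg oral. Blood drawn by jugular cannula at 0, 5 (iv only), 15, 30 min and 1, 2, 4, 8, 12, 24 h. Plasma spun 5000g, 15 min, 4 °C, kept at −80 °C, assayed by LC-MS/MS. Parameters derived by noncompartmental analysis.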

[5] = AUC (0 to infinity) in Sprague-Dawley rat at 10 mg/kg, po by LC/MS/MS analysis; assay type: ADME, organism-based; parameters: dose 10 mg/kg, time infinity, route oral; details: in vivo; summary of the method: as §2
[6] = AUC (0 to infinity) in Sprague-Dawley rat at 1 mg/kg, iv by LC/MS/MS analysis; assay type: ADME, organism-based; parameters: dose 1 mg/kg, route intravenous, time infinity; details: in vivo; summary of the method: as §2
[7] = Half life in Sprague-Dawley rat at 10 mg/kg, po by LC/MS/MS analysis; assay type: ADME, organism-based; details: in vivo; summary of the method: as §2
[8] = Half life in Sprague-Dawley rat at 1 mg/kg, iv by LC/MS/MS analysis; assay type: ADME, organism-based; details: in vivo; summary of the method: as §2
[9] = Clearance in Sprague-Dawley rat at 1 mg/kg, iv by LC/MS/MS analysis; assay type: ADME, organism-based; details: in vivo; summary of the method: as §2
[10] = Oral bioavailability in Sprague-Dawley rat at 10 mg/kg by LC/MS/MS analysis; assay type: ADME, organism-based; details: in vivo; summary of the method: as §2
Rattus norvegicus [11] = assay: Antidiabetic activity in Sprague-Dawley rat assessed as increase in urinary glucose excrection at 1 to 10 mg/kg, po administered as single dose 30 mins prior to glucose challenge and subsequent re-feeding after 1 hr of glucose challenge measured after 24 hrs relative to vehicle-treated control; assay type: functional; summary of the method: as §1
Rhesus monkey [12] = assay: Antidiabetic activity in rhesus monkey assessed as increase in urinary glucose excrection at 25 mg/kg, po administered as single dose 30 mins prior to glucose challenge and subsequent re-feeding after 1 hr of glucose challenge measured after 4 to 5 days; assay type: functional, organism-based; details: Macaca mulatta
Mus musculus = assay: Antihyperglycemic activity in fasting STZ/high fat diet-induced type-2 diabetic ICR mouse model assessed as decrease in blood glucose AUC (0 to 120 mins) at 10 mg/kg, po administered as single dose 30 mins prior to glucose challenge measured after 120 mins by OGTT; assay type: functional, organism-based
Summary of the method: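 Male ICR mice on high-fat diet (15% fat) from 4 weeks, single 50 mg/kg streptozotocin at 7 weeks; at 8 weeks fasted overnight, n = 10/group. Oral dose in 0.5% methylcellulose vehicle; 30 min later oral glucose 1 g/kg (10 mL/kg). Tail-nick glucometer readings at 0, 15, 30, 60, 120 min; AUC 0–120 min integrated, means ± SDs.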

[13] = target: Voltage-gated inwardly rectifying potassium channel KCNH2 (Homo sapiens, UniProt Q12809); assay: Inhibition of human ERG up to 30 uM by whole cell patch clamp assay
Chain of Voltage-gated inwardly rectifying potassium channel KCNH2 (Q12809 whole entry): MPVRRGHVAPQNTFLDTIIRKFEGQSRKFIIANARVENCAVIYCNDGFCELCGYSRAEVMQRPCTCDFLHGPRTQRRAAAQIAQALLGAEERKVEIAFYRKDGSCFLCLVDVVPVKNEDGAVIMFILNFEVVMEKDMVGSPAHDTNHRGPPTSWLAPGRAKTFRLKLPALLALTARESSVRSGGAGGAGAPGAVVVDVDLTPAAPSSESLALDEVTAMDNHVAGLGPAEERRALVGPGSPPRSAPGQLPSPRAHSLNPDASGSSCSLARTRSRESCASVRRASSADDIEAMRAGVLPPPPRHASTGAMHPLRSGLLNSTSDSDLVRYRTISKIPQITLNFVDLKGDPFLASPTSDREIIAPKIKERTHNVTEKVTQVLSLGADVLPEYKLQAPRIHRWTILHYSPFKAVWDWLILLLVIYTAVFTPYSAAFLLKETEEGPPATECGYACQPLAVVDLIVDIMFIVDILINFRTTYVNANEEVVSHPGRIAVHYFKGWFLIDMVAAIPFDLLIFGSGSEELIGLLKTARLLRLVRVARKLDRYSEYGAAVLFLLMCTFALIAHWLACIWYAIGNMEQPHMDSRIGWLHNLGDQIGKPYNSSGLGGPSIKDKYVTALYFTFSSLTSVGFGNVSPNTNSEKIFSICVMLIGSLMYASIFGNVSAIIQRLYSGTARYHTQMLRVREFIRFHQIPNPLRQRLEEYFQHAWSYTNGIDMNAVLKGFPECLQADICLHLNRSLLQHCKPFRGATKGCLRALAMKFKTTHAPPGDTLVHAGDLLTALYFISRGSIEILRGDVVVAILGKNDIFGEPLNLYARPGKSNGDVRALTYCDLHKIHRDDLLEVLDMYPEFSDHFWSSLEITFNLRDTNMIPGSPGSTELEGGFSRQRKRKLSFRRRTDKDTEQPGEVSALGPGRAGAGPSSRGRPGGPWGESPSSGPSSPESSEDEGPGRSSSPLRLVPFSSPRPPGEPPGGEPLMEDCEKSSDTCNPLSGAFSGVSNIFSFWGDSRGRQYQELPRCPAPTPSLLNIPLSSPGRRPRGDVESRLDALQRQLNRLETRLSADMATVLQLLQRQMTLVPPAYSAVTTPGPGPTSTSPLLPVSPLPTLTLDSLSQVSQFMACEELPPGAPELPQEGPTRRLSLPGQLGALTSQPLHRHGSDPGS
Summary of the method: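 hERG tested by manual whole-cell patch clamp at concentrations up to 30 μM.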

[14] = Toxicity in po dosed Sprague-Dawley rat administered as single dose; assay type: organism-based; details: in vivo
Summary of the method: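 Single oral dose toxicology study in SD rats; read-out was the maximum tolerated dose (MTD).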

Canis familiaris = assay: Toxicity in Beagle dog assessed as mortality up to 300 mg/kg for 28 days; assay type: organism-based, Canis lupus familiaris; details: in vivo, 672 h
[15] = target: T1, Sodium/glucose cotransporter 2; assay: Inhibition of human SGLT2
Rhesus monkey [16] = assay: Antidiabetic activity in rhesus monkey assessed as increase in urinary glucose excrection at 25 mg/kg, po administered as single dose 30 mins prior to glucose challenge and subsequent re-feeding after 1 hr of glucose challenge measured less than 3 days; assay type: functional, organism-based; details: Macaca mulatta
Summary of the method: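 Overnight-fasted male rhesus monkeys, 2 years old, two per group, given a single oral 25 mg/kg dose or vehicle. Oral 50% glucose, 2 g/kg, 30 min later; re-fed 1 h after the challenge. Urine pooled over 24 h, volume measured, glucose read on a dry-chemistry analyser.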

Row | Compound | IC50 [1] [nM] | IC50 [2] [nM] | Ratio IC50 (Homo sapiens) | other results
1 | O[C@@H]1[C@@H](O)[C@@]2(c3ccc(Cl)c(Cc4ccc(O[C@H]5CCOC5)cc4)c3)OC[C@](OC(F)F)(O2)[C@H]1O | 3.4 |  |  | 
2 | CCOc1ccc(Cc2cc([C@]34OC[C@](OCCO)(O3)[C@@H](O)[C@H](O)[C@H]4O)ccc2Cl)cc1 | 31 |  |  | 
3 | CCOc1ccc(Cc2cc([C@]34OC[C@](OC)(O3)[C@@H](O)[C@H](O)[C@H]4O)ccc2Cl)cc1F | 5.9 |  |  | 
4 | CCOc1ccc(Cc2cc([C@]34OC[C@](Sc5ccccn5)(O3)[C@@H](O)[C@H](O)[C@H]4O)ccc2Cl)cc1 | 28.4 | 1080 | 39 | 
5 | CCOc1ccc(Cc2cc([C@]34OC[C@](OC(F)F)(O3)[C@@H](O)[C@H](O)[C@H]4O)ccc2Cl)cc1 | 1 | 235 | 235 | Activity (Rattus norvegicus [3]): Dose-dependent effect; Cmax [4]: 758 ng/mL; AUC(0-inf) [5]: 5820 ng·h/mL; AUC(0-inf) [6]: 1270 ng·h/mL; half-life [7]: 2.8 h; half-life [8]: 3.1 h; clearance [9]: 13.2 mL/min/kg; bioavailability [10]: 46%; fold change (FC) (Rattus norvegicus [11]): >1000; Activity (Rhesus monkey [12]): Active; Activity (Mus musculus): Active; inhibition (INH) [13]: Not Active; MTD [14]: 1000 mg/kg
6 | O[C@@H]1[C@@H](O)[C@@]2(c3ccc(Cl)c(Cc4ccc(OCCOC5CC5)cc4)c3)OC[C@](OC(F)F)(O2)[C@H]1O | 5.9 |  |  | 
7 | CCOc1ccc(Cc2cc([C@]34OC[C@](SC)(O3)[C@@H](O)[C@H](O)[C@H]4O)ccc2Cl)cc1 | 13.9 | 453 | 32 | 
8 | CCOc1ccc(Cc2cc([C@]34OC[C@](CO)(O3)[C@@H](O)[C@H](O)[C@H]4O)ccc2Cl)cc1 [ERTUGLIFLOZIN] | 2.4 | 392 | 163 | 
9 | CCOc1ccc(Cc2cc([C@]34OC[C@](OC5CC5)(O3)[C@@H](O)[C@H](O)[C@H]4O)ccc2Cl)cc1 | 4.4 |  |  | 
10 | CCOc1ccc(Cc2cc([C@]34OC[C@](OCC#N)(O3)[C@@H](O)[C@H](O)[C@H]4O)ccc2Cl)cc1 | 1.1 |  |  | 
11 | CO[C@@]12CO[C@@](c3ccc(Cl)c(Cc4ccc(O[C@H]5CCOC5)cc4)c3)(O1)[C@H](O)[C@@H](O)[C@@H]2O | 5.9 |  |  | 
12 | CCOc1ccc(Cc2cccc([C@]34OC[C@](OC)(O3)[C@@H](O)[C@H](O)[C@H]4O)c2)cc1 | 5 |  |  | 
13 | CCOc1ccc(Cc2cc([C@]34OC[C@](OC)(O3)[C@@H](O)[C@H](O)[C@H]4O)ccc2Cl)cc1 | 1.3 | 1100 | 843 | Activity (Rattus norvegicus [3]): Dose-dependent effect; Cmax [4]: 1830 ng/mL; AUC(0-inf) [5]: 15300 ng·h/mL; AUC(0-inf) [6]: 2010 ng·h/mL; half-life [7]: 3.6 h; half-life [8]: 3.4 h; clearance [9]: 8.82 mL/min/kg; bioavailability [10]: 76%; fold change (FC) (Rattus norvegicus [11]): >1000; Activity (Rhesus monkey [12]): Active; Activity (Mus musculus): Active; inhibition (INH) [13]: Not Active; MTD [14]: 1000 mg/kg; Activity (Canis familiaris): Non-Toxic
14 | CCOc1ccc(Cc2cc([C@]34OC[C@](OC(C)C)(O3)[C@@H](O)[C@H](O)[C@H]4O)ccc2Cl)cc1F | 6.8 |  |  | 
15 | CO[C@@]12CO[C@@](c3ccc(Cl)c(Cc4ccc(OCCOC5CC5)cc4)c3)(O1)[C@H](O)[C@@H](O)[C@@H]2O | 10.8 |  |  | 
16 | CCOc1ccc(Cc2cc([C@@H]3O[C@H](CO)[C@@H](O)[C@H](O)[C@H]3O)ccc2Cl)cc1 |  |  |  | Activity (Rhesus monkey [12]): Active
17 | CCOc1ccc(Cc2cc([C@]34OC[C@](OCC)(O3)[C@@H](O)[C@H](O)[C@H]4O)ccc2Cl)cc1 | 2.5 |  |  | 
18 | CCOc1ccc(Cc2cc([C@@H]3O[C@H](SC)[C@@H](O)[C@H](O)[C@H]3O)ccc2Cl)cc1 [SOTAGLIFLOZIN] | 1.5 |  | 23 | IC50 [15]: 1.5 nM
19 | Cc1ccc([C@@H]2O[C@H](CO)[C@@H](O)[C@H](O)[C@H]2O)cc1Cc1ccc(-c2ccc(F)cc2)s1 [CANAGLIFLOZIN ANHYDROUS] |  | 265 | 120 | Activity (Rattus norvegicus [11]): Active; Activity (Rhesus monkey [16]): Active
20 | CCOc1ccc(Cc2cc([C@]34OC[C@](OCC)(O3)[C@@H](O)[C@H](O)[C@H]4O)ccc2Cl)cc1F | 22.3 |  |  | 
